Screening data deposited in PubChem BioAssay by several laboratories.
TbHK1 inh – blocks Trypanosoma brucei hexokinase 1 activity; 220,000 tested, 0.11% active; recombinant TbHK1, G6PDH-coupled NADH A340; AID 1430; inhibition, % at 10 µM;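 active = inhibition of 50% or more in the single-dose primary screen; inactive = inhibition below 50%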
14-3-3 Bad inh – disrupts binding of bovine 14-3-3 zeta to phospho-Bad peptide; TR-FRET 14-3-3zeta/Dy647-pBad peptide displacement, 1 h; P63103; 220,000 tested, 0.71% active; inhibition, % at 21.7 µM; AID 781;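 active = inhibition above about 70%, limit read from the data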;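 also: 0% = full 14-3-3 plus peptide FRET controls and 100% = background without 14-3-3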
Mdm2 ligase inh – blocks human Mdm2 ubiquitin ligase activity; Q00987; cell-based MDM2 ubiquitination luciferase reporter, 2 h; 0 = plate control, 100 = twice control, blank-subtracted; signal enhancement, % at 5 µM; 210,000 tested, 0.11% active; AID 1230;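 active = signal enhancement of 30% or more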;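 also: luminescence tracks abundance of the self-degrading MDM2-luciferase fusion protein; higher signal means inhibition of MDM2 E3 ligase activity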
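System: stable MDM2–luciferase fusion reporter cells / Input: 2000 cells seeded into each well / Schedule: 4 h settle plus 2 h compound, 37 °C / Compound: single-point 5 µM / Buffer or medium: cells held in DMEM / Benchmarks: control and blank well means / Evaluation: percent signal gain over controls, blank-subtracted / Measured by: luciferase luminescence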
Wee1 stabilizer – inhibitors of human Wee1 degradation; P30291; HeLa Luc-Wee1K328M stability, luciferase luminescence; 100% = proteasome inhibitor MG132 effect; reporter increase, % at 5 µM; 220,000 tested, 1.2% active; AID 1321;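 active = activation above the mean of all tested compounds plus 3 SD, set per screening run, cut at about 8.8% in these data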;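 also: cells exposed to compound for 20 h before luminescence read; 0% = DMSO alone and 100% = MG132 at 30 µM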
Target sequence (P30291 whole entry K328M): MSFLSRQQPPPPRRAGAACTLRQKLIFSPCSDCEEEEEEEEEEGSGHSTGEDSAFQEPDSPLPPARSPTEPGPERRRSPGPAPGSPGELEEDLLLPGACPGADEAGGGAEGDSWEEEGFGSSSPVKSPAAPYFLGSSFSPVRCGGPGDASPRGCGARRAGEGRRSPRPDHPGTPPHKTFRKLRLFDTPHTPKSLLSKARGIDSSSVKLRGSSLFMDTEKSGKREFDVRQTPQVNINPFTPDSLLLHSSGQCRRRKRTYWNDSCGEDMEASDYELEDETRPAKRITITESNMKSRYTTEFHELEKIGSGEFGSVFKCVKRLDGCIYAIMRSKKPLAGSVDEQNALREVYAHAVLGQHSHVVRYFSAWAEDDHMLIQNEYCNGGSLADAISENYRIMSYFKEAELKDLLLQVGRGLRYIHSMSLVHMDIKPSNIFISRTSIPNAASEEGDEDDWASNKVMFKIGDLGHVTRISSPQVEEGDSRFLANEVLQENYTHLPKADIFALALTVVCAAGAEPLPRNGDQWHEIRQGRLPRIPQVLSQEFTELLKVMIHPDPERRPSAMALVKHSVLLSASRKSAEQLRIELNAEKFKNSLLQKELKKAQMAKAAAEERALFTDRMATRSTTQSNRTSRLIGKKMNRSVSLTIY
Hck-Nef inh – human Hck-Nef kinase inhibition; Recombinant Hck-YEEI plus Nef, Z-Lyte FRET kinase assay; P08631; 220,000 tested, 0.68% active; inhibition, % at 20 µM;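 active = Hck-Nef kinase inhibition above about 50%, limit read from the data; inactive = inhibition below that limit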;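 also: 0% = DMSO with Hck plus Nef and 100% = Hck alone without Nef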
Hck-Nef confirm – confirmation of Hck-Nef kinase inhibitors. Recombinant Hck-YEEI:Nef, Z-Lyte FRET kinase assay. AID 463188. calls only at 10 µM. 1,300 tested, 28% active. shares compounds with Hck-Nef inh;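 active = average inhibition of at least 50%, with Z-scores no higher than 3 in both the phospho-tyrosine peptide and fluorescence counterscreens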
Numbers without * were called inactive; i = inactive; . = no result given; + = active, no number; [ ] = dose if it differs, or a comment. Hits are enriched below; roughly 2.7% of the tested compounds scored in any of these assays.

SMILES | TbHK1 inh | 14-3-3 Bad inh | Mdm2 ligase inh | Wee1 stabilizer | Hck-Nef inh | Hck-Nef confirm
C(=N\NCc1ccccc1)/c1ccc2nccnc2c1 | -19 | -9 | -13 | 2 | 68* | +
CCOC(=O)c1ccc[n+](CC(=O)Nc2cc(C(F)(F)F)ccc2Cl)c1 | 2 | 4 | 1 | 2 | 8 | .
COc1ccc(NC(=O)CSc2ccccc2)c(OC)c1 | 1 | -4 | -6 | 1 | 8 | .
Fc1cccc(-c2nnn3c2nc(Cl)c2ccccc23)c1 | -4 | -10 | -14 | 5 | 3 | .
CSc1cccc(CN2CCN(Cc3ccc(F)c(F)c3)C(CCO)C2)c1 (stereo not given) | 3 | -16 | -15 | -1 | -1 | .
O=C(c1ccc(COc2ccc3ccccc3c2)o1)N1N=C(C(F)F)CC1(O)C(F)F (stereo not given) | -1 | 5 | -8 | -1 | 3 | .
CC(C)(C)c1cc(-c2csc(Nc3ccccc3)[n+]2Cc2ccc(C(=O)O)cc2)cc(C(C)(C)C)c1O | 24 | 42 | -2 | 4 | 76* | i
CCOc1ccc(NC(=S)NCC(c2cccnc2)N2CCOCC2)cc1 (stereo not given) | -2 | -13 | -13 | -1 | 24 | .
NC(=O)C1CCN(CC(=O)Nc2cccc(C(=O)Nc3cccc(C(F)(F)F)c3)c2)CC1 | 2 | -1 | 0 | -2 | -1 | .
O=S1(=O)N=C(Nc2ccc(O)cc2)c2ccccc21 | -13 | 32 | -12 | -1 | 22 | .
CCOc1ccc(NC(=O)Nc2cccs2)cc1 | -5 | -11 | -6 | 0 | 1 | .
CC1=CC(=O)c2c(O)ccc(O)c2C1=O | 8 | 91* | -27 | -2 | 60* | +
O=c1[nH]c2ccccc2n1CCC1CCCCC1 | 0 | 15 | 2 | 1 | 1 | .
COc1cc(C(c2nnnn2C2CCCC2)N2CCc3ccccc3C2)ccc1O (stereo not given) | -4 | 61 | -31 | -1 | 1 | .
CCOC(=O)c1c(NC(=O)c2cc(-c3ccc(Cl)s3)nc3ccccc23)sc(C(N)=O)c1C | -9 | 72*[fluorescence artefact?] | 2 | -1 | 66* | i
COCCN=c1scc(-c2ccco2)n1/N=C/c1ccc(O)c(O)c1O | 3 | 37 | -17 | 1 | 59* | +
COc1cc(-c2noc(CCCC(=O)Nc3ccc(C(N)=O)cc3)n2)cc(OC)c1OC | -5 | -11 | -10 | 10* | 8 | .
Cc1cccn2c(=O)c3cc(C#N)c(=NC(=O)c4cccs4)n(CCCOC(C)C)c3nc12 | -17 | -9 | -9 | 0 | 106* | i
O=C(N=Nc1c(O)n(C2OC(=O)c3ccccc32)c2ccccc12)c1ccco1 (stereo not given) | -46 | 52 | 11 | 1 | 65* | i
COC1C=CC(CNC(=O)c2cc3c(=O)n4cccc(C)c4nc3n2C)(OC)O1 (stereo not given) | -19 | 4 | -6 | 0 | 74* | i
CCCOCC1CC(CCc2nc(=S)[nH][nH]2)C(=O)O1 (stereo not given) | -7 | -11 | -2 | 1 | 1 | .
COC(=O)C1=CN(Cc2cccs2)C=C(C(=O)OC)C1c1cccc(OC)c1OC | -1 | 1 | -10 | 5 | 7 | .
CC(=O)N=c1c(C#N)cc2c(=O)n3cccc(C)c3nc2n1Cc1ccco1 | -19 | -2 | -15 | 9.1* | 165* | i
Cn1c(O)c(N=NC(=O)c2cc(-c3cccs3)nc3ccccc23)c2ccccc21 | -22 | -7 | -14 | -1 | 14 | .
COCc1cc(C)nc(N/N=C/c2ccc(-c3ccc(Cl)cc3[N+](=O)[O-])o2)c1C#N | -23 | 86* | 0 | -2 | 171* | +
SMILES | TbHK1 inh | 14-3-3 Bad inh | Mdm2 ligase inh | Wee1 stabilizer | Hck-Nef inh | Hck-Nef confirm
COc1ccc(OCC(=O)Nc2nc3ccc(NC(C)=O)cc3s2)cc1 | -2 | 7 | -2 | 1 | 51* | i
CCc1ccccc1NC(=O)c1cccc(NC(=O)/C=C/c2ccco2)c1 | -21 | 18 | -11 | 1 | 1 | .
OC1CCCN(CC(O)COC(c2ccccc2)c2ccccc2)C1 (stereo not given) | 3 | 8 | . | 4 | 26 | .
CCc1nn2c(=O)cc(COc3ccc(/C=C4\C(=N)N5N=C(C)SC5=NC4=O)cc3)nc2s1 | -28 | 22 | -7 | -3 | 75* | .
Cc1cc(C2=NNC(=Nc3ccc(S(=O)(=O)N4CCOCC4)cc3)SC2)c(C)n1C | -28 | 16 | 3 | 2 | 63* | i
N#CC1(c2ccc(NC(=O)c3ccccc3F)cc2)CCCC1 | -1 | 5 | -32 | 0 | 1 | .
COc1ccc(C(=O)CSc2nnc(-c3ccco3)c(-c3ccco3)n2)cc1 | -1 | 29 | -12 | 3 | 85* | i
Cc1ccc(S(=O)(=O)NCC(=O)N(c2ccccc2)C(C(=O)NCc2ccccc2)c2ccco2)cc1 (stereo not given) | 9 | 0 | 1 | 1 | 3 | .
Oc1ccc2ccccc2c1N=Nc1ccccc1F | -6 | 4 | -51 | 2 | 8 | .
N=c1c2c(-c3ccccc3)c(-c3ccccc3)oc2ncn1CCN1CCOCC1 | -19 | 0 | 11 | 1 | 78* | +
O=C(O)/C=C/c1coc2ccccc2c1=O | -1 | -1 | . | 2 | 0 | .
COc1ccc(NC(=O)c2nc[nH]c2C(=O)N[C@@H](C)C(=O)OC(C)(C)C)cc1 | -9 | -4 | 2 | . | 53* | i
CCOC(=O)CCNC(C)C1COc2ccccc2O1 (stereo not given) | 6 | 76* | -14 | -3 | -1 | .
CC(C)(C)OC(=O)N1CC(O)CC1C(=O)OCC(=O)c1ccc(-c2ccccc2)cc1 (stereo not given) | -7 | 2 | -9 | 0 | -6 | .
COc1ccc(C(CCN2CCCC(C)C2)c2c(OC)cc(OC)c3c2OC(=O)CC3c2cc(OC)c(OC)c(OC)c2)cc1 (stereo not given) | 1 | 4 | 9 | . | 26 | .
COc1ccc2nc(C)cc(SCC(=O)Nc3c(C)cccc3C)c2c1 | -10 | 41 | -3 | 1 | 78* | i
Cc1ccc(SCCC(=O)NC2CC2)cc1 | -7 | -3 | -4 | 5 | 14 | .
NC(=O)CNC(=O)c1ccc(Cl)cc1 | -2 | -3 | -9 | 9.1* | 3 | .
O=[N+]([O-])c1ccc(OCCO)c(P(=O)(c2ccccc2)c2ccccc2)c1 | -12 | 4 | -91 | 0 | 1 | .
COC(=O)c1ccc2nc(C(F)(F)F)[nH]c2c1 | -5 | 1 | -27 | -4 | -1 | .
C(=N\N(Cc1ccccc1)c1ccccc1)/c1ccco1 | -13 | -5 | -2 | -1 | 19 | .
CC(C)CCn1nnnc1C(c1ccc(F)cc1)N1CCN(C(=O)c2ccco2)CC1 (stereo not given) | 4 | 83* | -18 | 3 | 3 | .
Nc1c(Cl)ncnc1N/N=C/c1ccc(O)cc1 | -95 | 5 | . | 4 | 52* | i
